Measurements: article PMC8992012 (Bioorganic & medicinal chemistry, 2021)

Tested on: NF-κB
Experiment: NF-κB activation using THP1-Blue NF-κB cells
Assay type: cell-based, human
Details: for NF-κB activity (in words, SAR text to Table 1): compound alone, 5 μM, 20h; for activation at 5 µM: Homo sapiens, 20 h, read-out: NF-κB SEAP Compound alone % Activation
Summary of the method: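 THP1-Blue NF-κB cells carry a stably integrated NF-κB-inducible SEAP. They were plated at 10^5 cells/well in RPMI with 10% FBS, penicillin, streptomycin and Normocin, then treated for 20 h with 5 μM test compound (0.5% DMSO final), alone or with LPS at 10 ng/mL. Supernatant SEAP was read colorimetrically at 630 nm. Signals were two-point normalized: baseline (vehicle or LPS) 100%, reference hit 200%.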

SMILES	NF-κB activity (in words, SAR text to Table 1)	activation at 5 µM	NF-κB induction in the presence of LPS (in words, Fig. 6) (in presence of LPS, compared to compound 1)
Cc1cccc(-c2csc(NC(=O)c3ccc(S(=O)(=O)N4CCCCC4)cc3)n2)c1C [Compound 12l, N-(4-(2,3-dimethylphenyl)thiazol-2-yl)-4-(piperidin-1-ylsulfonyl)benzamide]	retained activity	–	–
O=C(Nc1nc(-c2cccc3ccccc23)cs1)c1ccc(S(=O)(=O)N2CCCCC2)cc1 [Compound 12q, N-(4-(naphthalen-1-yl)thiazol-2-yl)-4-(piperidin-1-ylsulfonyl)benzamide]	equally potent	–	–
Cc1ccc(C)c(-c2csc(NC(=O)c3cccc(C(=O)N4CCCCC4)c3)n2)c1 [Compound 45d, N-(4-(2,5-dimethylphenyl)thiazol-2-yl)-3-(piperidine-1-carbonyl)benzamide]	none of these modifications at site E was tolerated	100%	–
CCc1csc(NC(=O)c2ccc(S(=O)(=O)N3CCCCC3)cc2)n1 [Compound 12h, N-(4-ethylthiazol-2-yl)-4-(piperidin-1-ylsulfonyl)benzamide]	None of these molecules had any NF-κB activity	100%	–
Cc1cc(C)cc(-c2csc(NC(=O)c3ccc(S(=O)(=O)N4CCCCC4)cc3)n2)c1 [Compound 12o, N-(4-(3,5-dimethylphenyl)thiazol-2-yl)-4-(piperidin-1-ylsulfonyl)benzamide]	inactive	–	–
Cc1ccc(C)c(-c2nc(NC(=O)c3ccc(S(=O)(=O)N4CCCCC4)cc3)sc2N2CCCCC2)c1 [Compound 18h, N-(4-(2,5-dimethylphenyl)-5-(piperidin-1-yl)thiazol-2-yl)-4-(piperidin-1-ylsulfonyl)benzamide]	completely inactive	–	–
Cc1ccc(C)c(-c2csc(NC(=O)c3ccc(S(=O)(=O)N4CCCCC4)c(Cl)c3)n2)c1 [Compound 42d, 3-chloro-N-(4-(2,5-dimethylphenyl)thiazol-2-yl)-4-(piperidin-1-ylsulfonyl)benzamide]	retained NF-κB activity	–	–
CCCC#Cc1sc(NC(=O)c2ccc(S(=O)(=O)N3CCC(CCC)CC3)cc2)nc1-c1cc(C)ccc1C [Compound 57, N-(4-(2,5-dimethylphenyl)-5-(pent-1-yn-1-yl)thiazol-2-yl)-4-((4-propylpiperidin-1-yl)sulfonyl)benzamide]	significant loss of activity	–	–
Cc1ccc(N=[N+]=[N-])c(-c2csc(NC(=O)c3ccc(S(=O)(=O)N4CCCCC4)cc3)n2)c1 [Compound 66, N-(4-(2-azido-5-methylphenyl)thiazol-2-yl)-4-(piperidin-1-ylsulfonyl)benzamide]	–	–	inactive
Cc1ccc(C)c(-c2nc(NC(=O)c3ccc(S(=O)(=O)N4CCCCC4)cc3)sc2-c2ccco2)c1 [Compound 18j, N-(4-(2,5-dimethylphenyl)-5-(furan-2-yl)thiazol-2-yl)-4-(piperidin-1-ylsulfonyl)benzamide]	completely inactive	–	–
Cc1ccccc1-c1csc(NC(=O)c2ccc(S(=O)(=O)N3CCCCC3)cc2)n1 [Compound 12b, 4-(piperidin-1-ylsulfonyl)-N-(4-(o-tolyl)thiazol-2-yl)benzamide]	inactive	100%	–
Cc1ccc(C)c(-c2csc(NC(=O)c3ccc(C(=O)N4CCCCC4)cc3)n2)c1 [Compound 45c, N-(4-(2,5-dimethylphenyl)thiazol-2-yl)-4-(piperidine-1-carbonyl)benzamide]	none of these modifications at site E was tolerated	–	–
Cc1ccc(C)c(-c2csc(NC(=O)c3ccc(SC4CCCCC4)cc3)n2)c1 [Compound 45a, 4-(cyclohexylthio)-N-(4-(2,5-dimethylphenyl)thiazol-2-yl)benzamide]	none of these modifications at site E was tolerated	–	–
